PLC-beta3 inh: human PLC-beta3 inhibitors, primary screen, biochemical, fluorescence | inhibition, % at 12.2 µM | Purified PLC-beta3, fluorogenic substrate | 370,000 compounds, 0.18% hits; in the data active = inhibition above about 11%;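 note: 0% = median of compound wells on plate and 100% = full blocker control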
PLCg1 inh: PLC-gamma1 enzyme inhibitors, primary screen, biochemical, fluorescence, purified enzyme; fluorogenic substrate; inhibition, % at 12.2 µM; 370,000 compounds, 0.84% hits; in the data active = inhibition above about 9.5%
DDE Tn6 FP inh: inhibitors of Tn6 peptide binding to fibrin DD(E), primary screen, biochemical, fluorescence polarization, human fibrin, Tn6 probe. inhibition, % at 8.3 µM. AID 720509, 2013. 370,000 compounds, 0.21% hits. Fibrin DD(E) TRITC-Tn6 fluorescence polarization displacement;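 active = inhibition above a per-campaign cutoff: mean of compounds within control limits plus 3 SD, cut at about 15% in these data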;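 note: 0% = median of all compound wells on the plate and 100% = blocking peptide control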
Target sequence (P02675 whole entry, looked up): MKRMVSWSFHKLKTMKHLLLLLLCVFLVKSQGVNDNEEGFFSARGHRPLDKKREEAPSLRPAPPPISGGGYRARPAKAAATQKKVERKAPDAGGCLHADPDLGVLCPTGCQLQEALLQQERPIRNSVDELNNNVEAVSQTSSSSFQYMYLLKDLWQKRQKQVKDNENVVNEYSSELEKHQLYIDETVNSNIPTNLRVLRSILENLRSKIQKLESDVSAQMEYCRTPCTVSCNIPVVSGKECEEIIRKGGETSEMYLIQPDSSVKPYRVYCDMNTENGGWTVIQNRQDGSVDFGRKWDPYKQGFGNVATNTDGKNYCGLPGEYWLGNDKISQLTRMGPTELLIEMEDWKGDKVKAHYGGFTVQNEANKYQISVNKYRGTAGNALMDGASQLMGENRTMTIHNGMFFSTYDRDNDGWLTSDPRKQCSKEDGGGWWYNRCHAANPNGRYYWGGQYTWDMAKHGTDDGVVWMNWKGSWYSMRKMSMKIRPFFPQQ
proKLK7 act: proKLK7 zymogen activators, primary screen, biochemical, fluorescence intensity | activation, % at 7 µM | 370,000 compounds, 0.9% hits | purified proKLK7, EDANS-DABCYL substrate fluorescence; 100% is mature enzyme control, 0% vehicle | AID 652039, 2013 | Kallikrein-7 (Homo sapiens), P49862;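 active = activation above the mean of all tested compounds plus 3 SD, computed per campaign excluding outliers beyond control limits, cut at about 13% in these data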
CendR NRP1 mod: modulators of CendR peptide binding to NRP-1, primary screen, biochemical, fluorescence polarization, uHTS | 360,000 compounds, 0.85% hits | inhibition, % at 25 µM | FAM-RPARPAR peptide binding to NRP-1 | Neuropilin-1 (Homo sapiens), O14786 | AID 602438, 2012;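 active = inhibition or corrected inhibition above about 18%, plus a signal ratio from 0.5 to 1.5, limit read from the data, passing the limit was not always enough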
Tn7 DDE FP: inhibitors of Tn7 peptide binding to fibrin DD(E), primary screen, biochemical, fluorescence polarization, human fibrin, Tn7 probe | 370,000 compounds, 0.13% hits | FP displacement of FITC-Tn7 peptide from fibrin DD(E); 0% = median of compound wells per plate | inhibition, % at 8.3 µM;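 active = inhibition above the mean of compounds falling within the control limits plus 3 SD of them, cut at about 14% in these data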;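 note: 0% = plate median of compound wells and 100% = 10 µM Aha-Tn7 peptide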
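Assay system: Human fibrin DD(E) protein | Medium: Tris buffer with calcium and detergent, pH 7.8 | Reagent: 0.1 µM fluorescent Tn7 | Compound dosing: Single point at 8.3 µM | Times: 10 min preincubation, 3 h with tracer, room temperature | Detection: Fluorescence polarization of the labelled Tn7 tracer | Controls: Aha-Tn7 high control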
Active calls of the source: *; i = inactive; · = not tested or not shown. Rows were chosen to be rich in hits. Some 3% of all compounds tested hit in one or more screens of this group.

SMILES | PLC-beta3 inh | PLCg1 inh | DDE Tn6 FP inh | proKLK7 act | CendR NRP1 mod | Tn7 DDE FP
CCS(=O)(=O)c1ccc(C=NNc2nc3ccccc3o2)cc1 | -52.4 | -44.0 | -2.9 | 0.1 | 18.3* | -2.1
COc1ccc2cc3cc(C(=O)NCc4ccc5c(c4)OCO5)oc3nc2c1 | -187.9 | -128.6 | -2.0 | -66.3 | -4.6 | 1.8
Cc1ccc(NC(=O)c2ccc3c(c2)OCCO3)cc1S(=O)(=O)Nc1cccc(Cl)c1 | 2.0 | 3.5 | 1.7 | -0.1 | 37.3* | -2.2
COC(=O)C1CSC(C(=O)OC)N1C(=O)Nc1ccc(Cl)cc1 (stereo unspecified) | 0.5 | 0.6 | 2.4 | -0.8 | 11.6 | 2.0
O=C1CC(N2CCOCC2)=NC(=O)N1c1ccc(Br)cc1 | 2.0 | 1.9 | 5.8 | -0.5 | · | -0.4
Nc1ccc2cccc(O)c2c1 | -11.3 | -4.6 | -5.8 | -0.7 | 28.5* | -4.8
O=C(NC1CCCCN(Cc2cccc(F)c2)C1=O)c1ccc(-c2ccccc2)cc1 (stereo unspecified) | -1.7 | 1.4 | -6.7 | 0.3 | · | 0.6
COc1ccc(C(=O)Nc2ccc3ccccc3c2)c(OC)c1 | -13.8 | -8.5 | -6.8 | 0.0 | -17.0 | -3.5
CCN(CC)CCn1c(NCc2cccc(OC)c2OC)nc2ccccc21 | 0.6 | 1.3 | -4.9 | 0.3 | 21.2* | -10.5
CCCCOC(=O)c1ccc(NS(=O)(=O)c2cc(-c3nnnn3CC)ccc2OC)cc1 | -6.2 | -3.1 | -2.7 | 0.8 | 23.0* | -3.1
NS(=O)(=O)c1ccc(NC(=O)COc2ccc(C(=O)c3ccc(F)cc3)cc2)cc1 | -11.5 | -3.8 | 24.0* | -0.5 | -12.7 | 1.2
COC(=O)c1cn(C(=O)c2ccc(Br)o2)c2ccccc12 | 4.5 | 1.9 | 4.7 | -0.2 | 25.2* | -1.1
CC1=CC2(C(Cc3ccccc3)N(CC3CC3)C(=NC(=O)c3ccccc3)N2C(=O)OCc2ccccc2)n2c(=O)n(-c3ccccc3)c(=O)n2C1 (stereo unspecified) | 1.1 | 1.5 | -2.9 | -0.7 | · | -1.8
COc1ccccc1C(=O)n1ccc2ccc(-c3ccc4ccn(Cc5ccc(C#N)cc5)c4c3)cc21 | -169.5 | -113.5 | 3.9 | -0.2 | · | 7.4
COc1ccc(NC(=O)NNC(=O)CCn2nc(C)c([N+](=O)[O-])c2C)cc1OC | 4.1 | 0.4 | 4.2 | 0.7 | · | 4.2
CCOC(=O)CN1CCCc2nc(C)c(C)cc21 | -348.8 | -268.5 | 8.2 | 28.8* | · | 4.0
COc1ccc([C@H]2OC(=O)C[C@H]2C(=O)N2CCN(C(=O)C3CCCO3)CC2)cc1OC (stereo partly specified) | 0.5 | 2.4 | 1.2 | -0.5 | · | -3.7
CCCCn1c(SCC(N)=O)nc2ccc(N3CCOCC3)cc2c1=O | i | i | -4.9 | 16.1* | -6.2 | -1.5
COC(=O)C1CN(C2CC2)CCS(=O)(=O)N1Cc1cn(Cc2ccc(Cl)cc2)nn1 (stereo unspecified) | 0.0 | -0.3 | 9.6 | 0.6 | · | 5.2
Cc1ccccc1NC(=O)c1cccc(NC(=O)CCC(=O)O)c1 | -0.9 | -1.3 | -4.8 | 0.1 | 22.8* | 1.0
CCOC(=O)Cn1c(=NC(=O)c2ccc([N+](=O)[O-])s2)sc2ccccc21 | 5.2 | 7.0 | 0.5 | 0.1 | 56.3* | -9.4
O=C(NCc1cccc2ccccc12)C1CCCN(c2nc3ccccc3o2)C1 (stereo unspecified) | 1.6 | -4.2 | 8.1 | -0.1 | · | 8.2
CC(C)[C@H](NC(=O)OCc1ccccc1)C(=O)OCC(=O)NC1(C#N)CCCC1 | -5.7 | -1.9 | 13.8 | -0.5 | 12.7 | 14.7*
Cc1cccc(N(C)c2ncnc3onc(-c4ccc(F)cc4)c23)c1C | -12.5 | -7.9 | 4.5 | 0.2 | 21.5* | -2.2
C[C@@H]1[C@@H](c2ccccc2)c2cc3ccccc3nc2-c2nc3ccccc3cc2[C@@H]1C(=O)N1CCCC1 | -4.9 | -3.3 | -5.5 | -0.4 | · | 6.3
SMILES | PLC-beta3 inh | PLCg1 inh | DDE Tn6 FP inh | proKLK7 act | CendR NRP1 mod | Tn7 DDE FP
Cc1cc(C(=O)COC(=O)c2ccc3c(c2)OCO3)c(C)n1Cc1cccs1 | 4.3 | 10.4* | -0.8 | 0.2 | 0.7 | -7.6
CC(C)(C)OC(=O)N1CCC(NC(=O)c2nc[nH]c2C(=O)N2CCc3ccccc3C2)CC1 | 0.9 | -1.5 | 4.6 | 0.4 | 30.0* | 5.5
CCN1CCN(Cc2cc(=O)oc3cc(C)cc(C)c23)CC1 | 1.4 | 0.3 | -3.4 | 0.7 | -4.5 | -1.7
CCN(CC)S(=O)(=O)c1ccc(N=NC2=C(O)CCCC2=O)cc1 | 1.7 | 1.4 | -3.3 | -0.1 | 26.3* | -1.5
Cc1ccccc1-n1ncc2c1CC(C)(C)CC2NC(=O)c1ccncc1 (stereo unspecified) | -2.7 | 2.7 | 3.5 | 0.5 | 44.2* | 0.5
Cc1ccccc1CN1[C@@H](Cc2ccccc2)COCCS1(=O)=O | -1.0 | -0.6 | 2.9 | -0.3 | 25.6* | 4.3
Cc1coc2c1c(C)cc1oc(=O)c(CC(=O)N[C@@H](CC(C)C)C(=O)O)c(C)c12 | i | -448.5 | -7.2 | 10.5 | -2.9 | -2.9
Cc1ccc(CSc2nnc(-c3cccs3)n2C)cc1 | 2.5 | 0.8 | 3.9 | 0.2 | -1.1 | -0.8
CC(C)(C)NC(=O)c1ccc2nccnc2c1 | 3.3 | 0.2 | 4.7 | 0.4 | -9.2 | 1.7
CN(Cc1ccccc1)C(=O)c1[nH]cnc1C(=O)NCc1ccc(CNC(=O)OC(C)(C)C)cc1 | 5.9 | -0.7 | 6.7 | 0.0 | 30.1* | 2.9
O=C(NCc1cccs1)O[C@H]1CC[C@@]23CCCN2C(=O)CCC[C@H]3C1 | 5.6 | 2.4 | 3.5 | · | · | -9.2
COc1ccc(OC)c(S(=O)(=O)N2CCCC(C(=O)Nc3c(C)n(C)n(-c4ccccc4)c3=O)C2)c1 (stereo unspecified) | 1.7 | 2.9 | 0.1 | -0.6 | · | 0.1
Cc1ccc2c(c1)C1CS(=O)(=O)N(CCc3ccccc3)C(=O)N1C2 (stereo unspecified) | 2.5 | 8.1 | -2.7 | 0.8 | · | -2.7
Cc1cccc(S(=O)(=O)NC(=O)C2(C)CCN2C(=O)Cc2ccccc2)c1 (stereo unspecified) | 1.5 | 3.4 | 3.5 | 0.3 | 0.7 | 0.1
O=c1c2ccccc2nc2n1C(CSc1ccc(F)cc1)CS2 (stereo unspecified) | -5.2 | 0.5 | 0.4 | -0.2 | 28.9* | 3.4
C/C(C=NNC(=O)CSc1nnc(-c2ccc(Cl)cc2)n1-c1ccccc1)=C\c1ccccc1 | 6.7 | 8.8 | 0.9 | 0.0 | · | -5.6
COCCCNC(=O)c1oc(=O)c2ccccc2c1-c1ccc(C)cc1 | 0.0 | -1.8 | -2.4 | -0.2 | · | 4.6
Oc1ccccc1-c1cnc2cccnn12 | -140.8 | -96.7 | 9.7 | 7.9 | 3.1 | 5.3

Screening results deposited in PubChem BioAssay by several laboratories.
